Experimental data as given in ChEMBL document CHEMBL4052700, “Synthesis and biological evaluation of JL-A7 derivatives as potent ABCB1 inhibitors” (Bioorg Med Chem, 2017).
Counter-ions that a name gives are not always drawn.

How the values were obtained:
Type in all cases: cell-based
K562/A02 = experiment: Cytotoxicity against human K562/A02 cells after 48 hrs by MTT assay; conditions: K562/A02, 48 h
Outline: (§1)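 K562 (parental) and K562/A02 (ADM-resistant, ABCB1-overexpressing) cells, 1×10^4/well, grown 24 h. A graded dose of compound in medium was added, then 48 h at 37 °C under 5% CO2. MTT was added for 4 h at 37 °C and absorbance read at 570 nm. IC50 was taken from dose–response curves.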

K562 = experiment: Cytotoxicity against human K562 cells after 48 hrs by MTT assay; conditions: K562, 48 h; outline: as §1
[1] = target: T1, ATP-dependent translocase ABCB1 (Homo sapiens, UniProt P08183); experiment: Inhibition of ABCB1 in human K562/A02 cells assessed as potentiation of adriamycin-induced cytotoxicity by measuring reduction in ADR IC50 at 5 uM measured after 48 hrs by MTT assay relative to ADR alone
T1 sequence (P08183 whole entry): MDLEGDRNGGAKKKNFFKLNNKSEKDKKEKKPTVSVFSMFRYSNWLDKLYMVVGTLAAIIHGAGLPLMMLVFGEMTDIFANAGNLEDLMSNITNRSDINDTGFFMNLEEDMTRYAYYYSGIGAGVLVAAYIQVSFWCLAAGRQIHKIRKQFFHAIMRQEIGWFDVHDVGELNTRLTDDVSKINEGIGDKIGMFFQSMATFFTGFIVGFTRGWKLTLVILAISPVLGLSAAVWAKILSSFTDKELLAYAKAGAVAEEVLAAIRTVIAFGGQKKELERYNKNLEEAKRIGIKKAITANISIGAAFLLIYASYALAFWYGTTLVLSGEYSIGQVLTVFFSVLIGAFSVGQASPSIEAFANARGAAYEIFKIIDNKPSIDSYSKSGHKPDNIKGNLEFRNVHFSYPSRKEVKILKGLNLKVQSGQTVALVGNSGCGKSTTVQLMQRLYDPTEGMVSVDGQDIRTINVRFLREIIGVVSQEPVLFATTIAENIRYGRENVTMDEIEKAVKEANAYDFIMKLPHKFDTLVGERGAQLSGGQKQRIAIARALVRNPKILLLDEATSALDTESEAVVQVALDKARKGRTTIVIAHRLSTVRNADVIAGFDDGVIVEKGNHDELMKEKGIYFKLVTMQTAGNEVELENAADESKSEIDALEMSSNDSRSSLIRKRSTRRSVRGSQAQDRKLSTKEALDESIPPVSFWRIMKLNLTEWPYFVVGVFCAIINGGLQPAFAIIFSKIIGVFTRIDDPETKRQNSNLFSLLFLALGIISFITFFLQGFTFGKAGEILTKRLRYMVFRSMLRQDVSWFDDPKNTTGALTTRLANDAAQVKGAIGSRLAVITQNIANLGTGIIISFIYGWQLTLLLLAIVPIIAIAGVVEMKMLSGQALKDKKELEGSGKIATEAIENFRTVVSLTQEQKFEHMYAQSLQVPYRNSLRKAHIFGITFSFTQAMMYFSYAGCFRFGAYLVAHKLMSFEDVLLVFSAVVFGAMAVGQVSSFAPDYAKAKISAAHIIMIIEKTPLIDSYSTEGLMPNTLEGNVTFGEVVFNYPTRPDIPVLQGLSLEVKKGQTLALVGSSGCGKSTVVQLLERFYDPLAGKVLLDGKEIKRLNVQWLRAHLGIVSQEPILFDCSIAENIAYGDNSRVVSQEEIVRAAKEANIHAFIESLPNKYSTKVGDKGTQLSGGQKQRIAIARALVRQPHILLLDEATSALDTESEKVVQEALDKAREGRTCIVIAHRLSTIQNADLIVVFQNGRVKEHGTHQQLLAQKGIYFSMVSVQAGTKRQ
Outline: (§2)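 K562/A02 cells in RPMI 1640 with 10% FBS, 1×10^4/well, grown 24 h. Graded ADM was given with the modulator (0.025–5.0 µM), 48 h at 37 °C, 5% CO2. MTT 4 h, A570. ADM IC50 came from dose–response curves. RF = ADM IC50 without modulator / IC50 with modulator. Triplicates, three independent runs, mean ± SD.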

[2] = target: T1, ATP-dependent translocase ABCB1; experiment: Inhibition of ABCB1 in human K562/A02 cells assessed as potentiation of adriamycin-induced cytotoxicity by measuring reduction in ADR IC50 at 0.5 uM measured after 48 hrs by MTT assay relative to ADR alone; outline: as §2
[3] = target: T1, ATP-dependent translocase ABCB1; experiment: Inhibition of ABCB1 in human K562/A02 cells assessed as increase in adriamycin accumulation pretreated for 60 mins followed by ADR addition after 90 mins by fluorescence spectrophotometric method; conditions: 1.5 h
Outline: (§3)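 ADM was then added at 20 µM for 90 min. Cells were washed three times with PBS at 4 °C. Retained intracellular ADM mean fluorescence intensity was read by fluorescence spectrophotometer. Three independent experiments, mean ± SD.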

[4] = target: T1, ATP-dependent translocase ABCB1; experiment: Inhibition of ABCB1 in human K562/A02 cells assessed as potentiation of adriamycin-induced cytotoxicity by measuring ADR IC50 treated for 48 hrs followed by compound washout measured immediately by MTT assay relative to ADR alone
Outline: (§4)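 Duration of reversal in K562/A02 cells. After modulator exposure, cells were tested without washout or after modulator removal followed by 0, 6, 12 or 24 h in drug-free medium. ADM IC50 was then found by MTT. RF = IC50 without modulator / IC50 with modulator. Two to three experiments, mean ± SD.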

[5] = target: T1, ATP-dependent translocase ABCB1; experiment: Inhibition of ABCB1 in human K562/A02 cells assessed as potentiation of adriamycin-induced cytotoxicity by measuring ADR IC50 treated for 48 hrs followed by compound washout measured after 6 hrs by MTT assay relative to ADR alone; outline: as §4
[6] = target: T1, ATP-dependent translocase ABCB1; experiment: Inhibition of ABCB1 in human K562/A02 cells assessed as potentiation of adriamycin-induced cytotoxicity by measuring ADR IC50 treated for 48 hrs followed by compound washout measured after 24 hrs by MTT assay relative to ADR alone; outline: as §4
[7] = target: T1, ATP-dependent translocase ABCB1; experiment: Inhibition of ABCB1 in human K562/A02 cells assessed as potentiation of adriamycin-induced cytotoxicity by measuring reduction in ADR IC50 at 1 uM measured after 48 hrs by MTT assay relative to ADR alone; outline: as §2
[8] = target: T1, ATP-dependent translocase ABCB1; experiment: Inhibition of ABCB1 in human K562/A02 cells assessed as potentiation of adriamycin-induced cytotoxicity by measuring reduction in ADR IC50 at 0.1 uM measured after 48 hrs by MTT assay relative to ADR alone; outline: as §2
[9] = target: T1, ATP-dependent translocase ABCB1; experiment: Inhibition of ABCB1 in human K562/A02 cells assessed as potentiation of adriamycin-induced cytotoxicity by measuring reduction in ADR IC50 at 5 uM measured after 48 hrs by MTT assay relative to verapamil
[10] = target: T1, ATP-dependent translocase ABCB1; experiment: Inhibition of ABCB1 in human K562/A02 cells assessed as increase in adriamycin accumulation at 0.5 to 2.5 uM pretreated for 60 mins followed by ADR addition after 90 mins by fluorescence spectrophotometric method; conditions: 1.5 h; outline: as §3
[11] = target: T1, ATP-dependent translocase ABCB1; experiment: Inhibition of ABCB1 in human K562/A02 cells assessed as potentiation of adriamycin-induced cytotoxicity measured after 48 hrs by MTT assay; outline: as §2
[12] = target: T1, ATP-dependent translocase ABCB1; experiment: Inhibition of ABCB1 in human K562/A02 cells assessed as potentiation of adriamycin-induced cytotoxicity by measuring reduction in ADR IC50 at 5 uM measured after 48 hrs by MTT assay relative to tariquidar
[13] = target: T1, ATP-dependent translocase ABCB1; experiment: Inhibition of ABCB1 in human K562/A02 cells assessed as potentiation of adriamycin-induced cytotoxicity by measuring ADR IC50 treated for 48 hrs followed by compound washout measured after 12 hrs by MTT assay relative to ADR alone; outline: as §4
[14] = target: T1, ATP-dependent translocase ABCB1; experiment: Inhibition of ABCB1 in human K562/A02 cells assessed as potentiation of adriamycin-induced cytotoxicity by measuring reduction in ADR IC50 at 0.025 uM measured after 48 hrs by MTT assay relative to ADR alone; outline: as §2
[15] = target: T1, ATP-dependent translocase ABCB1; experiment: Inhibition of ABCB1 in human K562/A02 cells assessed as potentiation of adriamycin-induced cytotoxicity by measuring reduction in ADR IC50 at 0.05 uM measured after 48 hrs by MTT assay relative to ADR alone; outline: as §2
[16] = target: T1, ATP-dependent translocase ABCB1; experiment: Inhibition of ABCB1 in human K562/A02 cells assessed as potentiation of adriamycin-induced cytotoxicity by measuring reduction in ADR IC50 at 2.5 uM measured after 48 hrs by MTT assay relative to ADR alone; outline: as §2
[17] = target: T1, ATP-dependent translocase ABCB1; experiment: Inhibition of ABCB1 in human K562/A02 cells assessed as potentiation of adriamycin-induced cytotoxicity by measuring reduction in ADR IC50 at 0.25 uM measured after 48 hrs by MTT assay relative to ADR alone; outline: as §2
[18] = target: T1, ATP-dependent translocase ABCB1; experiment: Inhibition of ABCB1 in human K562/A02 cells assessed as potentiation of adriamycin-induced cytotoxicity by measuring reduction in ADR IC50 at 5 uM measured after 48 hrs by MTT assay relative to JL-A7
[19] = target: T1, ATP-dependent translocase ABCB1; experiment: Potency index, ratio of compound effect to verapamil effect for inhibition of ABCB1 in human K562/A02 cells assessed as increase in adriamycin accumulation at 5 uM; outline: as §3
[20] = target: T1, ATP-dependent translocase ABCB1; experiment: Inhibition of ABCB1 in human K562/A02 cells assessed as rhodamine123 efflux after 90 mins by flow cytometric analysis (reference value: 0.0231 +/- 0.0058 /s); conditions: 1.5 h
[21] = target: T1, ATP-dependent translocase ABCB1; experiment: Inhibition of ABCB1 in human K562/A02 cells assessed as potentiation of adriamycin-induced cytotoxicity by measuring reduction in ADR IC50 measured after 48 hrs by MTT assay relative to ADR alone; outline: as §2
[22] = target: T1, ATP-dependent translocase ABCB1; experiment: Inhibition of ABCB1 in human K562/A02 cells assessed as increase in doxorubicin accumulation after 90 mins by rhodamine123 staining based flow cytometric analysis; conditions: 1.5 h

## COc1cc2c(cc1OC)CN(CCn1cc(COc3ccccc3C(=O)Nc3ccccc3[N+](=O)[O-])nn1)CC2
K562/A02
  IC50: > 100 µM
K562
  IC50: > 100 µM
[1]
  fold change (FC): 3.6

## COc1cc2c(cc1OC)CN(CCn1cc(COc3ccccc3C(=O)Nc3ccccc3)nn1)CC2
K562/A02
  IC50: > 100 µM
K562
  IC50: > 100 µM
[1]
  fold change (FC): 3.8

## COc1cc2c(cc1OC)CN(CCn1cc(COc3ccccc3C(=O)Nc3ccc([N+](=O)[O-])cc3)nn1)CC2
K562/A02
  IC50: > 100 µM
K562
  IC50: > 100 µM
[1]
  fold change (FC): 4.6

## COc1cc2c(cc1OC)CN(CCn1cc(COc3ccccc3C(=O)Nc3ccc(Cl)cc3)nn1)CC2
K562/A02
  IC50: > 100 µM
K562
  IC50: > 100 µM
[1]
  fold change (FC): 14

## COc1cc2c(cc1OC)CN(CCn1cc(COc3ccccc3C(=O)Nc3ccc(C(C)(C)C)cc3)nn1)CC2
[2]
  fold change (FC): 3.9
[3]
  inhibition (INH): Dose-dependent effect
[4]
  fold change (FC): 11.83
[5]
  fold change (FC): 8.16
[6]
  fold change (FC): 2.96
[7]
  fold change (FC): 7.5
[8]
  fold change (FC): 1.6
[9]
  fold change (FC): <= 31.4
[10]
  inhibition (INH): Active
[11]
  inhibition (INH): Dose-dependent effect
[12]
  fold change (FC): <= 31.4
[13]
  fold change (FC): 4.93
[14]
  fold change (FC): 1.4
K562/A02
  IC50: > 100 µM
[15]
  fold change (FC): 1.4
[16]
  fold change (FC): 13.5
[17]
  fold change (FC): 2.4
K562
  IC50: > 100 µM
[18]
  fold change (FC): <= 31.4
[19]
  Ratio: 1.4
[1]
  fold change (FC): 33.5
[20]
  K: 0.0067 s⁻¹
[21]
  fold change (FC): 40.34
[22]
  inhibition (INH): Dose-dependent effect

## COc1cc2c(cc1OC)CN(CCn1cc(COc3ccccc3C(=O)Nc3ccccc3C)nn1)CC2
K562/A02
  IC50: > 100 µM
K562
  IC50: > 100 µM
[1]
  fold change (FC): 4.4

## COc1ccc(NC(=O)c2ccccc2OCc2cn(CCN3CCc4cc(OC)c(OC)cc4C3)nn2)cc1
K562/A02
  IC50: > 100 µM
K562
  IC50: 79.2 µM
[1]
  fold change (FC): 11.6

## COc1cc2c(cc1OC)CN(CCn1cc(COc3ccccc3C(=O)Nc3cc(OC)c(OC)c(OC)c3)nn1)CC2
K562/A02
  IC50: > 100 µM
K562
  IC50: > 100 µM
[1]
  fold change (FC): 3

## COc1cc2c(cc1OC)CN(CCn1cc(COc3ccccc3C(=O)Nc3ccc(F)cc3)nn1)CC2
K562/A02
  IC50: > 100 µM
K562
  IC50: > 100 µM
[1]
  fold change (FC): 11.7

## COc1ccc(CCN(C)CCCC(C#N)(c2ccc(OC)c(OC)c2)C(C)C)cc1OC (stereo not drawn)
[10]
  inhibition (INH): Active
[22]
  inhibition (INH): Dose-dependent effect

## COc1cccc2c1C(=O)c1c(O)c3c(c(O)c1C2=O)C[C@@](O)(C(=O)CO)C[C@@H]3O[C@H]1C[C@H](N)[C@H](O)[C@H](C)O1 [DOXORUBICIN HYDROCHLORIDE]
K562/A02
  IC50: 96.9 µM
K562
  IC50: 4.29 µM
[1]
  fold change (FC): 1
